Measurements as given in ChEMBL document CHEMBL1275413, “Comparison of antimicrobial resistance profiles among extended-spectrum-beta-lactamase-producing and acquired AmpC beta-lactamase-producing Escherichia coli isolates from Canadian intensive care units” (2008).
Values after ≈ are worked out from the molar mass of the structure shown.

Experiments:
Type in all cases: functional
[1] = test system: Escherichia coli; assay: Antibacterial activity against AmpC-producing Escherichia coli isolate by broth microdilution method
Procedure, shortened: (§1)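 Clinical E. coli isolates from Canadian ICUs (CAN-ICU), one per patient and site, genotypically confirmed ESBL or acquired AmpC producers. AmpC groups (EBC, DHA, FOX, CIT) were typed by multiplex PCR and sequencing. Isolates were stored at −80°C in skim milk and subcultured twice from frozen stock. MICs were determined in triplicate by CLSI broth microdilution.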

[2] = test system: Escherichia coli; assay: Antibacterial activity against ESBL-producing Escherichia coli assessed as sensitive isolates by broth microdilution method; procedure, shortened: as §1
[3] = test system: Escherichia coli; assay: Antibacterial activity against ESBL-producing Escherichia coli isolate by broth microdilution method; procedure, shortened: as §1
[4] = test system: Escherichia coli; assay: Antibacterial activity against ESBL-producing Escherichia coli assessed as resistant isolates by broth microdilution method
Procedure, shortened: (§2)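 ICU clinical E. coli isolates, with ESBL or acquired AmpC genotype confirmed (AmpC families by multiplex PCR and sequencing), were stored at −80°C in skim milk and subcultured twice from frozen stock. MICs were determined in triplicate by CLSI broth microdilution. The panel included ampicillin, piperacillin-tazobactam, ceftriaxone, cefepime, cefoxitin, gentamicin, fluoroquinolones, carbapenems, doxycycline, tigecycline and trimethoprim-sulfamethoxazole.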

[5] = test system: Escherichia coli; assay: Antibacterial activity against AmpC-producing Escherichia coli assessed as sensitive isolates by broth microdilution method; procedure, shortened: as §1
[6] = test system: Escherichia coli; assay: Antibacterial activity against ESBL-producing Escherichia coli assessed as sensitive isolates by broth microdilution method in presence of Tazobactam; procedure, shortened: as §1
[7] = test system: Escherichia coli; assay: Antibacterial activity against ESBL-producing Escherichia coli isolate by broth microdilution method in presence of Tazobactam; procedure, shortened: as §1
[8] = test system: Escherichia coli; assay: Antibacterial activity against ESBL-producing Escherichia coli assessed as resistant isolates by broth microdilution method in presence of Tazobactam; procedure, shortened: as §2
[9] = test system: Escherichia coli; assay: Antibacterial activity against AmpC-producing Escherichia coli isolate by broth microdilution method in presence of Tazobactam; procedure, shortened: as §1
[10] = test system: Escherichia coli; assay: Antibacterial activity against AmpC-producing Escherichia coli assessed as sensitive isolates by broth microdilution method in presence of Tazobactam; procedure, shortened: as §1
[11] = test system: Escherichia coli; assay: Antibacterial activity against AmpC-producing Escherichia coli assessed as resistant isolates by broth microdilution method; procedure, shortened: as §2

Row | Compound | MIC [1] [µg/mL] | MIC50 [1] [µg/mL] | MIC90 [1] [µg/mL] | Activity [2] [%] | MIC50 [3] [µg/mL] | MIC90 [3] [µg/mL] | Activity [4] [%] | Activity [5] [%] | Activity [6] [%] | MIC50 [7] [µg/mL] | MIC90 [7] [µg/mL] | Activity [8] [%] | MIC50 [9] [µg/mL] | MIC90 [9] [µg/mL] | Activity [10] [%] | Activity [11] [%] | MIC [3] [µg/mL]
1 | CO/N=C(\C(=O)N[C@@H]1C(=O)N2C(C(=O)[O-])=C(C[N+]3(C)CCCC3)CS[C@H]12)c1csc(N)n1 [CEFEPIME] | ≤ 1 | ≤ 1 | ≤ 1 | 50 | 8 (≈ 16.6 µM) | 32 (≈ 66.6 µM) | 11.1 | 100 | – | – | – | – | – | – | – | – | –
2 | CCN1CCN(C(=O)N[C@@H](C(=O)N[C@@H]2C(=O)N3[C@@H]2SC(C)(C)[C@@H]3C(=O)O)c2ccccc2)C(=O)C1=O [PIPERACILLIN] | – | – | – | – | – | – | – | – | 94.4 | 2 | 8 | 5.6 | 2 | 8 | 100 | – | –
3 | GENTAMICIN | – | < 0.25 | 8 | 66.7 | 1 | 16 | 27.8 | 88.9 | – | – | – | – | – | – | – | 3.7 | –
4 | O=C(O)c1cn(C2CC2)c2cc(N3CCNCC3)c(F)cc2c1=O [CIPROFLOXACIN] | – | ≤ 0.06 | > 16 | 16.7 | > 16 | > 16 | 83.3 | 85.2 | – | – | – | – | – | – | – | 11.1 | –
5 | C[C@@H](O)[C@H]1C(=O)N2C(C(=O)O)=C(S[C@@H]3CN[C@H](C(=O)N(C)C)C3)[C@H](C)[C@H]12 [MEROPENEM] | ≤ 0.12 | ≤ 0.12 | ≤ 0.12 | 100 | ≤ 0.12 | ≤ 0.12 | – | 100 | – | – | – | – | – | – | – | – | ≤ 0.12
6 | C[C@H]1c2cccc(O)c2C(=O)C2=C(O)[C@]3(O)C(=O)C(C(N)=O)=C(O)[C@@H](N(C)C)[C@@H]3[C@@H](O)[C@@H]21.O [DOXYCYCLINE] | – | 2 | 64 | 61.1 | 4 | 64 | 33.3 | 66.7 | – | – | – | – | – | – | – | 18.5 | –
7 | CO[C@@]1(NC(=O)Cc2cccs2)C(=O)N2C(C(=O)O)=C(COC(N)=O)CS[C@@H]21 [CEFOXITIN] | – | 256 (≈ 599 µM) | > 256 | 61.1 | 8 (≈ 18.7 µM) | 32 (≈ 74.9 µM) | 16.7 | – | – | – | – | – | – | – | – | 100 | –
8 | CN(C)c1cc(NC(=O)CNC(C)(C)C)c(O)c2c1C[C@H]1C[C@H]3[C@H](N(C)C)C(O)=C(C(N)=O)C(=O)[C@@]3(O)C(O)=C1C2=O [TIGECYCLINE] | – | 0.25 (≈ 0.427 µM) | 0.5 (≈ 0.854 µM) | 100 | 0.5 (≈ 0.854 µM) | 1 (≈ 1.71 µM) | – | 100 | – | – | – | – | – | – | – | – | –
9 | C[C@@H](O)[C@H]1C(=O)N2C(C(=O)O)=C(S[C@@H]3CN[C@H](C(=O)Nc4cccc(C(=O)O)c4)C3)[C@H](C)[C@H]12 [ERTAPENEM] | – | 0.12 (≈ 0.252 µM) | 0.5 (≈ 1.05 µM) | 100 | 0.12 (≈ 0.252 µM) | 0.25 (≈ 0.526 µM) | – | 100 | – | – | – | – | – | – | – | – | –
10 | C[C@H]1COc2c(N3CCN(C)CC3)c(F)cc3c(=O)c(C(=O)O)cn1c23.C[C@H]1COc2c(N3CCN(C)CC3)c(F)cc3c(=O)c(C(=O)O)cn1c23.O [LEVOFLOXACIN] | – | ≤ 0.06 | 16 | 16.7 | 16 | 32 | 83.3 | 88.9 | – | – | – | – | – | – | – | 26.6 | –
11 | CC1(C)S[C@@H]2[C@H](NC(=O)[C@H](N)c3ccccc3)C(=O)N2[C@H]1C(=O)O [AMPICILLIN] | > 256 | > 256 | > 256 | – | > 256 | > 256 | 100 | – | – | – | – | – | – | – | – | 100 | > 256
12 | CO/N=C(\C(=O)N[C@@H]1C(=O)N2C(C(=O)O)=C(CSc3nc(=O)c(O)nn3C)CS[C@H]12)c1csc(N)n1 [CEFTRIAXONE] | – | 16 (≈ 28.9 µM) | 64 (≈ 115 µM) | 5.6 | 128 (≈ 231 µM) | > 256 | 83.3 | 44.4 | – | – | – | – | – | – | – | 11.1 | –
